Data set [1] addresses T1, Prostaglandin E2 receptor EP1 subtype (Homo sapiens, UniProt P34995).
T1 sequence (P34995 whole entry): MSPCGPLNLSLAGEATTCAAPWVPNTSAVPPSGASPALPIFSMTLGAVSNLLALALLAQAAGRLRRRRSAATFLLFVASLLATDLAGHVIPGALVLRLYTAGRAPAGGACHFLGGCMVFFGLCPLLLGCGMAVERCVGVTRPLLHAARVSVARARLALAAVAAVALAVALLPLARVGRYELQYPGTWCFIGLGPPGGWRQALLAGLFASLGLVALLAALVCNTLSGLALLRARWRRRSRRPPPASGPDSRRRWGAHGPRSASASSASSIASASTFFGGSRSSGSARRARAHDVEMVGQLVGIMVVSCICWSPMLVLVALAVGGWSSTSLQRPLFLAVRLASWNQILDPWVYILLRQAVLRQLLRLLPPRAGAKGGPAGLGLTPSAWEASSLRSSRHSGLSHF
Kind of data set: Displacement of [3H]PGE2 from EP1 receptor expressed in CHO-K1 cells. It is filed as cell-based. The method in brief:
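Membranes from cells expressing the receptor, incubated with test compound and [³H]PGE₂ (3 nM final) for 30 min at 30 °C. Bound radioactivity read by liquid scintillation counting. Values are means of at least four experiments.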

Data set [2] addresses T1, Prostaglandin E2 receptor EP1 subtype. Briefly: Antagonist activity at EP1 receptor expressed in CHO-K1 cells assessed as inhibition of PGE2-stimulated calcium ion mobilization by FLIPR assay. Type of data set: functional, cell-based. In outline:
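Stably EP1- or EP3-transfected CHO-K1 whole cells loaded with the calcium-sensitive dye Fluo-3. Inhibition of PGE₂-evoked intracellular Ca²⁺ mobilisation measured, reported as pKi.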

In data set [3] the target is Prostaglandin E2 receptor EP3 subtype (Homo sapiens) (UniProt P43115). Kind of data set: Inhibition of PGE2-induced intracellular Ca2+ mobilisation (FLIPR) at EP3 receptor expressed in CHO-K1 cells. For orientation: A change in cytosolic calcium serves as a functional read-out for many receptors and channels.
The nature of data set [4]: Tmax in rat at 3 mg/kg, po. Also on record: dose 3 mg/kg, route oral. Type of data set: ADME, organism-based. The settings on record: in vivo. In outline: (§1)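 Oral dosing with drug levels measured in blood. Cmax, Tmax and AUC normalised to dose were derived from the blood concentration–time profile.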
Data set [5] is filed under the species Rattus norvegicus. Briefly: Activity against Freund's complete adjuvant-induced inflammatory pain in rat. It is filed as functional.
For a further data set, the target named is Cytochrome P450 3A4 (Homo sapiens, UniProt P08684). Briefly: Inhibition of CYP450 3A4. It is filed as ADME. In outline:
(§2)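 In vitro CYP450 inhibition run by the Gentest protocol, with IC₅₀ determined for each isoform.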

A further data set addresses Cytochrome P450 2D6 (Homo sapiens, UniProt P10635). Kind of data set: Inhibition of CYP450 2D6. Type of data set: ADME. The method in brief: as §2
A further data set has as its target Cytochrome P450 2C9 (Homo sapiens, UniProt P11712). Briefly: Inhibition of CYP450 2C9. It is filed as ADME. The method in brief: as §2
Data set [6] has as its system Liver microsomes. Kind of data set: Intrinsic clearance in rat liver microsome. Type of data set: ADME. On the technique in general: Microsomes from liver hold many membrane-bound enzymes, among them those of drug oxidation.
Data set [7] in a line: Cmax in rat at 3 mg/kg, po. Type of data set: ADME, organism-based. Also on record: dose 3 mg/kg, route oral. The settings on record: in vivo. The method in brief: as §1
The subject of data set [8] is Rattus norvegicus. Briefly: AUC/dose in rat at 3 mg/kg, po. It is filed as ADME, organism-based, Plasma. Also on record: dose 3 mg/kg, route oral. Particulars: in vivo. The method in brief:
as §1

The next data set concerns the target T2, Cytochrome P450 1A2 (Homo sapiens, UniProt P05177).
T2 sequence (P05177 whole entry): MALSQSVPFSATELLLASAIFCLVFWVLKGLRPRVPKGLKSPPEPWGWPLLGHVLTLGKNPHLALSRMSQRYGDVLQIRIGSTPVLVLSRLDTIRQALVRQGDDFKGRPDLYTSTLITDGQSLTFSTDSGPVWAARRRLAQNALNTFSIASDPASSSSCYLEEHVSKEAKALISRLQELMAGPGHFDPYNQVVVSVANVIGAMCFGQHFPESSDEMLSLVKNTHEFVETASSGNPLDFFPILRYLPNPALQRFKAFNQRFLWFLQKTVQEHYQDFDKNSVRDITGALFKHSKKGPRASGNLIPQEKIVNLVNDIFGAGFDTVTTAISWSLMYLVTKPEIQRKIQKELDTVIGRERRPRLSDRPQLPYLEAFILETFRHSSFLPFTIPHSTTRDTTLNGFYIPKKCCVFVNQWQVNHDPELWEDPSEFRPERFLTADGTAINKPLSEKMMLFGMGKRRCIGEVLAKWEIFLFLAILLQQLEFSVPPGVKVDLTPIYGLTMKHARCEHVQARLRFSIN
Briefly: Inhibition of CYP450 1A2. It is filed as ADME. The method in brief:
as §2

The test system of data set [9] is Liver microsomes. Briefly: Intrinsic clearance in human liver microsome. Type of data set: ADME.
For the next data set, the target named is Cytochrome P450 2C19 (Homo sapiens, UniProt P33261). Briefly: Inhibition of CYP450 2C19. Type of data set: ADME. In outline: as §2
In data set [10] the test system is Rattus norvegicus. Kind of data set: AUC in rat at 3 mg/kg, po. Type of data set: ADME, organism-based, Plasma. Also on record: dose 3 mg/kg, route oral. Particulars: in vivo. In outline: as §1
The nature of data set [11]: Distribution coefficient, log D at pH 7.4. It is filed as physicochemical. Particulars: octanol/water.
A short description of data set [12]: Solubility at pH 7.4. Type of data set: physicochemical. The settings on record: buffer.

In brackets after ≈: the same amount, converted by molar mass.

Sequence of Prostaglandin E2 receptor EP3 subtype (Homo sapiens) (P43115 whole entry, looked up): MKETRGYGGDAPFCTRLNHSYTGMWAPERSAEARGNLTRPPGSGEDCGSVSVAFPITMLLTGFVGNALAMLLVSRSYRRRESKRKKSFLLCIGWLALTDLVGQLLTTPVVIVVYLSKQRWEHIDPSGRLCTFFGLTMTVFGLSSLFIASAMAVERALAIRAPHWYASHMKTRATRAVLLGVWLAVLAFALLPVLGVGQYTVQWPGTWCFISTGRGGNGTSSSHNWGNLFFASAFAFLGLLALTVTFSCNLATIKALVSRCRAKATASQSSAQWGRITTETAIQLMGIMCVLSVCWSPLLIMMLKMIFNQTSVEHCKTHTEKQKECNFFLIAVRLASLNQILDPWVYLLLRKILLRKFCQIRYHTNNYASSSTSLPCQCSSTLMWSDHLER
Sequence of Cytochrome P450 2C19 (P33261 whole entry): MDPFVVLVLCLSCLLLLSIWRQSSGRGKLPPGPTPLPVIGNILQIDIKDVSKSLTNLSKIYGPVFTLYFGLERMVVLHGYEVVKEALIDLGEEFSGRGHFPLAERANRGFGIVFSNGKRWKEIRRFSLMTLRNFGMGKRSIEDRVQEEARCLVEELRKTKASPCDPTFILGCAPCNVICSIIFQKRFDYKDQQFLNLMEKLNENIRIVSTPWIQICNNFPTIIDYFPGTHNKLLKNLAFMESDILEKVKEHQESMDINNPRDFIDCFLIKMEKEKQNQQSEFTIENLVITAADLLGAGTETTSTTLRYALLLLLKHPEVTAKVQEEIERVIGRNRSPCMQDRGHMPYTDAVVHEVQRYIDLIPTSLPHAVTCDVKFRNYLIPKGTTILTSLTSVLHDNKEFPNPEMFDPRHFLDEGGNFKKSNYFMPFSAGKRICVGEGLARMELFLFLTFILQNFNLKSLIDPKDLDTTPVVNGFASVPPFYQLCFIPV
Sequence of Cytochrome P450 2C9 (P11712 whole entry): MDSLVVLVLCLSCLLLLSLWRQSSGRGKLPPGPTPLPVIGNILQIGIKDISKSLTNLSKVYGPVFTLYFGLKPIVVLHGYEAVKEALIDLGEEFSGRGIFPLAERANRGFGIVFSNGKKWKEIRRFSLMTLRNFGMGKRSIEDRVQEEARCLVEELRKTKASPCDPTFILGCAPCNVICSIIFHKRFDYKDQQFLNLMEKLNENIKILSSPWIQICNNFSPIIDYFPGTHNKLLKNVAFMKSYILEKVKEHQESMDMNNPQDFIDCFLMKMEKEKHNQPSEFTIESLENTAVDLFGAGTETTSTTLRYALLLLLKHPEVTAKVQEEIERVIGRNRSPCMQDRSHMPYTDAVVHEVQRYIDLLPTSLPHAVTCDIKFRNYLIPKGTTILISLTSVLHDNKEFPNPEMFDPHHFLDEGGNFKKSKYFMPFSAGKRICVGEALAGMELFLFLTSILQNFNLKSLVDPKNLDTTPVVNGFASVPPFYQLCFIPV
Sequence of Cytochrome P450 3A4 (P08684 whole entry, canonical isoform): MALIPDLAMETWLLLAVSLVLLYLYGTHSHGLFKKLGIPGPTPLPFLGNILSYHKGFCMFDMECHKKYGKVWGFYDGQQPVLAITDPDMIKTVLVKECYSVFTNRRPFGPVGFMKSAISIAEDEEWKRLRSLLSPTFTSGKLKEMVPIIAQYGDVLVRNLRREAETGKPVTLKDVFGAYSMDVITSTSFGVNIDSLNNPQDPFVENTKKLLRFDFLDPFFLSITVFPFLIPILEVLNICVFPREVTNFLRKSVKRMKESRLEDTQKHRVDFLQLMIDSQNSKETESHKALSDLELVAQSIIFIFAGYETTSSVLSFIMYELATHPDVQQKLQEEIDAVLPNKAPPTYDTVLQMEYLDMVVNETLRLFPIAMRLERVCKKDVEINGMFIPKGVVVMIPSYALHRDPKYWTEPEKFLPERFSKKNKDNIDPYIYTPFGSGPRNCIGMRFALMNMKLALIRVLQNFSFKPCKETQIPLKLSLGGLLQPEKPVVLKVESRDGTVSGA
Sequence of Cytochrome P450 2D6 (P10635 whole entry): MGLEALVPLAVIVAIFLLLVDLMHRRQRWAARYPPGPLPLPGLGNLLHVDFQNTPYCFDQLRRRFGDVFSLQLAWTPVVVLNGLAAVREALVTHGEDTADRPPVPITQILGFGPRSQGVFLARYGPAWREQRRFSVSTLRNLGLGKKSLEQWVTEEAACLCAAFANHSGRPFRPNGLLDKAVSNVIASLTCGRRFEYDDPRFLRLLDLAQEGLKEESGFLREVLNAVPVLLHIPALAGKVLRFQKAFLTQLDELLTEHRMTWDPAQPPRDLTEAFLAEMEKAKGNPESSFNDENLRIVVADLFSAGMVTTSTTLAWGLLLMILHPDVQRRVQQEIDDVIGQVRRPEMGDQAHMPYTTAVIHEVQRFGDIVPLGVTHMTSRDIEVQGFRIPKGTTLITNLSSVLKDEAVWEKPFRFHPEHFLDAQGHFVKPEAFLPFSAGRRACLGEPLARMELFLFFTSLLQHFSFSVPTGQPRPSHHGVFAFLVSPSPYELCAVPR

Regarding `Cc1cc(C(=O)O)nn1Cc1cc(Br)ccc1OCc1ccc(C(C)(C)C)cc1`, the IC50 in [1] was 1230 nM. For the same molecule, the Ki in data set [2] was over 2000 nM.
Consider `Cc1cc(C(=O)O)nn1Cc1cc(Cl)ccc1OCc1ccc(Cl)cc1Cl`, for which the Ki was over 2000 nM in [3] and 0.55 nM in data set [2].
As to `Cc1cc(C(=O)O)nn1Cc1cc(Br)ccc1OCc1ccccc1`, the Tmax in data set [4] stood at 30 min. Besides, the ED50 in the data set filed under Rattus norvegicus [5] was determined as 1.3 mg/kg. Besides, the IC50 is over 100000 nM against Cytochrome P450 3A4; over 100000 nM against Cytochrome P450 2D6; over 100000 nM on Cytochrome P450 2C9; 6.46 nM in data set [1]; 21000 nM against Cytochrome P450 1A2; over 100000 nM at Cytochrome P450 2C19. In addition, the CL is under 0.5 mL/min/g with Liver microsomes [6] and 0.6 mL/min/g in the data set with Liver microsomes [9]. This molecule also returned a Cmax in [7] of 5.69 µM. The molecule further showed an AUC/dose in the data set on Rattus norvegicus [8] of 124 kg·min/L. The Ki in data set [2] was 15.1 nM. The molecule also came in with an AUC with Rattus norvegicus [10] of 16.3 µM·h. Further, the logD in data set [11] was determined as 1.15. The molecule further gave a solubility in [12] of 850 µg/mL (≈ 2120 µM).
Consider `COc1ccccc1COc1ccc(Br)cc1Cn1nc(C(=O)O)cc1C`, for which, in data set [2], the Ki is 69.2 nM.
`Cc1cc(C(=O)O)nn1Cc1cc(Br)ccc1OCc1cccc([N+](=O)[O-])c1`: in data set [2], the Ki is 339 nM.
Consider `O=C(O)c1nn(Cc2cc(Br)ccc2OCc2ccccc2)cc1F`, for which the IC50 in data set [1] is 123 nM. In data set [2], the Ki is 692 nM.
For `O=C(O)c1nn(Cc2cc(Br)ccc2OCc2ccccc2)cc1C(F)(F)F` the same measures were 2570 nM and over 2000 nM.
As for `CC(=O)Nc1cc(C(=O)O)nn1Cc1cc(Br)ccc1OCc1ccccc1`, the Ki in data set [2] was over 2000 nM.
Still for that read-out and setting: next, `Cc1cc(C(=O)O)nn1Cc1cc(Br)ccc1OCc1cc(Cl)cc(Cl)c1`: 1120 nM; `O=C(O)c1cncn1Cc1cc(Br)ccc1OCc1ccccc1`: over 2000 nM; `Cc1cc(C(=O)O)nn1Cc1cc(F)ccc1OCc1ccc(Cl)cc1Cl`: 20.4 nM.
Turning to `Cc1cc(C(=O)O)nn1Cc1cc(Br)ccc1OCc1cccc(C(F)(F)F)c1`, the IC50 in [1] is 309 nM. In addition, in data set [2], the Ki is 1100 nM.
Turning to `O=C(O)c1cnn(Cc2cc(Br)ccc2OCc2ccccc2)c1`, the Ki in data set [2] was over 2000 nM.
For `O=C(O)c1cccc(-c2sccc2-c2cc(Cl)ccc2OCc2ccccc2)c1`, in data set [1], the IC50 is 3.55 nM. Also, the Ki in [2] is 1.26 nM.
`Cc1cc(C(=O)O)nn1Cc1cc(Cl)ccc1OCc1ccc(F)cc1F`: the values for the Ki in data set [3] and in data set [2] were over 2000 nM and 1.12 nM, respectively.
`Cc1cc(C(=O)O)nn1Cc1cc(Br)ccc1OCc1ccc(Cl)c(C(F)(F)F)c1` showed an IC50 in [1] of 575 nM. Also, the Ki in data set [2] was over 2000 nM.
Taken in the same sequence, the figures for `Cc1cc(C(=O)O)nn1Cc1cc(Br)ccc1OCc1ccccc1Cl` were 3.16 nM and 28.8 nM.
For `O=C(O)c1nn(Cc2cc(Br)ccc2OCc2ccccc2)cc1CO` the same measures were 676 nM and over 2000 nM.
As for `CCCCc1cc(C(=O)O)nn1Cc1cc(Br)ccc1OCc1ccccc1`, the Ki in data set [2] was 977 nM.
In the case of `Cc1cc(C(=O)O)nn1Cc1cc(F)ccc1OCc1ccc(F)cc1F`, the figures for the Ki in [3] and in data set [2] were over 2000 nM and 7.94 nM, respectively.
The molecule `O=C(O)c1cc(-c2cccs2)n(Cc2cc(Br)ccc2OCc2ccccc2)n1` gave an IC50 in [1] of 195 nM. For the same molecule, in [2], the Ki was 617 nM.
In turn, `Cc1cc(C(=O)O)nn1Cc1cc(Br)ccc1OCc1cccc(Br)c1` showed an IC50 in data set [1] of 17.8 nM. Moreover, the Ki in data set [2] is 129 nM.
Molecule `Cc1cn(Cc2cc(Br)ccc2OCc2ccccc2)nc1C(=O)O` showed a half-inhibitory concentration (IC50) in [1] of 427 nM. For the same molecule, in data set [2], the Ki is 1350 nM.
Taken in the same sequence, the figures for `O=C(O)c1ccn(Cc2cc(Br)ccc2OCc2ccccc2)n1` were 9.77 nM and 55 nM.
For `Cc1cc(C(=O)O)nn1Cc1cc(Br)ccc1OCc1ccc(C(F)(F)F)cc1` the same measures were 35.5 nM and 97.7 nM.
On to `O=C(O)c1cn(Cc2cc(Br)ccc2OCc2ccccc2)cn1`, for which the Ki in [2] was over 2000 nM.
In the case of `Cc1cc(C(=O)O)nn1Cc1cc(Br)ccc1OCc1c(F)cccc1F`, in data set [1], the IC50 is 14.8 nM. Further, the Ki in [2] was 105 nM.
Consider `O=C(O)c1ccnn1Cc1cc(Br)ccc1OCc1ccccc1`, for which the Ki in [2] was over 2000 nM.
For the molecule `Cc1cc(C(=O)O)nn1Cc1cc(Br)ccc1OCc1ccc(Cl)cc1`, in [1], the IC50 is 8.71 nM. In [2], the Ki is 8.71 nM.
On to `O=C(O)c1cn(Cc2cc(Br)ccc2OCc2ccccc2)nn1`, for which, in data set [2], the Ki is over 2000 nM.
For the molecule `Cc1cc(C(=O)O)nn1Cc1ccccc1OCc1ccc(Cl)cc1Cl`, the figures for the Ki in [3] and in data set [2] were over 2000 nM and 8.32 nM, respectively.
Turning to `Cc1cc(C(=O)O)nn1Cc1cc(Br)ccc1OCc1cc(C(F)(F)F)cc(C(F)(F)F)c1`, the IC50 in data set [1] was 5250 nM. The Ki in [2] is over 2000 nM.
Taken in the same sequence, the figures for `Cc1cc(C(=O)O)nn1Cc1cc(Br)ccc1OCc1ccc(F)cc1F` were 0.525 nM and 2.63 nM.
`O=C(O)c1nn(Cc2cc(Br)ccc2OCc2ccccc2)cc1Br` gave an IC50 in [1] of 457 nM. For the same molecule, in data set [2], the Ki is over 2000 nM.
For `Cc1cccc(COc2ccc(Br)cc2Cn2nc(C(=O)O)cc2C)c1` the same measures were 126 nM and 525 nM.
For `Cc1cc(C(=O)O)nn1Cc1cc(Br)ccc1OCc1ccc(F)cc1` the same measures were 7.41 nM and 11.7 nM.
Taken in the same sequence, the figures for `Cc1cc(C(=O)O)nn1Cc1cc(Br)ccc1OCc1ccc(Cl)cc1Cl` were 0.132 nM and 0.49 nM.
As to `Cc1cc(C(=O)O)nn1Cc1cc(Br)ccc1OCc1cccc(Cl)c1`, the IC50 in data set [1] is 115 nM. For the same molecule, the Ki in [2] was 427 nM.
For `O=C(O)c1nn(Cc2cc(Br)ccc2OCc2ccccc2)cc1Cl`, in [2], the Ki was over 2000 nM.

The term IC50 denotes the concentration at which inhibition is half-maximal. The low end stands for greater potency, the high end for weaker potency. Usually Ki stands for the equilibrium dissociation constant of an inhibitor or competing ligand from its target. A word on the Tmax: it is the time at which the peak concentration occurs. As usually defined, the ED50 is the dose at which the effect has come halfway, by size or by number of responders. One may read the Cmax as the maximum level reached in the sampled fluid or tissue. As usually defined, the AUC is concentration integrated over time. Low readings indicate less exposure, high ones more exposure. One may read the logD as lipophilicity at a set pH, counting ionised and neutral species. One may read the solubility as the dissolved amount per volume that the medium holds. Higher therefore signals much dissolved substance.

For the origin of these results see ChEMBL document CHEMBL1149349, “Identification of novel pyrazole acid antagonists for the EP1 receptor” (Bioorg Med Chem Lett, 2006).
